Only some compounds are listed: those with a hit (about 1.3% of all), similar ones and a draw of the others.
Tn7 DDE FP: disrupts Tn7 cyclic peptide binding to fibrin D-Dimer-E complex | inhibition, % at 8.3 µM | actives 0.13% (n = 370,000) | P02675 | FP displacement of FITC-Tn7 peptide from fibrin DD(E); 0% = median of compound wells per plate | AID 720508;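 active = inhibition above the mean of compounds falling within the control limits plus 3 SD of them, cut at about 14% in these data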;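 also: 0% = plate median of compound wells and 100% = 10 µM Aha-Tn7 peptide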
Target sequence (P02675 whole entry, looked up): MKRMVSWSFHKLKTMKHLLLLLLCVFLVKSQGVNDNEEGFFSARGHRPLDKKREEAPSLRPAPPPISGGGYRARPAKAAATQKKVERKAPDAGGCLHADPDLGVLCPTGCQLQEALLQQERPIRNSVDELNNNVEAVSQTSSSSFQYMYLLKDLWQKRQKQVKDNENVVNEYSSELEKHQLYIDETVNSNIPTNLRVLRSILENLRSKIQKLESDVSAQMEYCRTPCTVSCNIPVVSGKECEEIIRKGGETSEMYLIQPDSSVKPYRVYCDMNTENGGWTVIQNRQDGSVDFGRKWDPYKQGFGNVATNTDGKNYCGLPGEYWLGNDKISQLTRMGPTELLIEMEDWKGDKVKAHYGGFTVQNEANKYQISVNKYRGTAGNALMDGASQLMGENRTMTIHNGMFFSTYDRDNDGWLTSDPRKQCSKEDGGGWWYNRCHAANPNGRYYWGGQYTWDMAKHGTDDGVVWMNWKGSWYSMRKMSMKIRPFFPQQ
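Assay system: human fibrin DD(E). Input: DD(E) 2 µM final. Medium: Tris buffer with calcium and detergent, pH 7.8. Compound dosing: single point at 8.3 µM. Timing: 10 min plus 3 h, room temperature. Technique: fluorescence polarization of the labelled Tn7 tracer. Read-out: percent inhibition. Replicates: singlicate testing.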
Tn6 DDE FP: disrupts Tn6 cyclic peptide binding to fibrin D-Dimer-E complex. P02675. Fibrin DD(E) TRITC-Tn6 fluorescence polarization displacement. inhibition, % at 8.3 µM. actives 0.21% (n = 370,000). AID 720509;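 active = inhibition above a per-campaign cutoff: mean of compounds within control limits plus 3 SD, cut at about 15% in these data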;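 also: 0% = median of all compound wells on the plate and 100% = blocking peptide control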
aDG glyco up: increases alpha dystroglycan glycosylation; AID 624168; activation, % at 10 µM; Pro5-aDG cells, alpha-DG glycosylation AlphaScreen (IIH6); 0% Pro5, 100% B10-LARGE cell signal; actives 0.22% (n = 360,000);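 active = activation of at least 8% versus controls, or a plate z-score of at least 8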;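 also: Pro5 are CHO cells carrying HIG-tagged alpha-DG that lacks glycosylation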
NRP1-CendR mod: modulators of CendR peptide binding to human neuropilin-1. O14786. FAM-RPARPAR peptide binding to NRP-1, fluorescence polarization. inhibition, % at 25 µM. actives 0.85% (n = 360,000);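 active = inhibition or corrected inhibition above about 18%, plus a signal ratio from 0.5 to 1.5, limit read from the data, passing the limit was not always enough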
aDG conf: alpha-DG glycosylation activation, confirmation; shares compounds with aDG glyco up; Pro5-aDG cells, IIH6 AlphaLISA; scaled to LARGE-overexpressing B10 cells as 100%; activation, % at 10 µM (by protocol); actives 17% (n = 600); AID 651671;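 active = activation of at least 7% in one or more replicates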;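 also: cells exposed to compound for two days before detection; 0% = DMSO-treated Pro5 cells and 100% = DMSO-treated B10-LARGE cells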
Numbers without * were called inactive; · = no result shown.

SMILES	Tn7 DDE FP	Tn6 DDE FP	aDG glyco up	NRP1-CendR mod	aDG conf
CCNc1nc(N)c([N+](=O)[O-])c(Nc2cccc(Cl)c2)n1	-0.4	0.6	·	·	·
CCc1ccc(Nc2cc(=O)n(C3CCCCC3)c(=O)[nH]2)cc1	2.2	0.6	6.9*	-12.0	-0.6
CC(C)(C)S(=O)(=O)N1C[C@H]2C(=CC[C@@H]3C(=O)N(c4ccccc4)C(=O)[C@@H]32)[C@H]1CCO	-4.3	4.8	-0.1	-1.8	·
COC(=O)c1c(NC(=O)CSc2nnc(-c3ccco3)n2C)sc(C)c1C	0.2	-6.3	6.1*	6.4	-0.1
CCN1CCN(C2=C(NS(=O)(=O)c3ccc(NC(C)=O)cc3)C(=O)c3ccccc3C2=O)CC1	1.9	-1.0	6.7*	15.9	0.1
CC1(C)CCC/C(=C\c2ccccc2)C1=O	8.1	5.9	0.2	19.7*	·
COc1ccc(CNC(=O)C[C@H]2C[C@H](C(=O)N3CCCCC3)[C@@]3(C)c4[nH]c5cc(CCC(=O)N(C)C)ccc5c4CCN3C2=O)cc1OC	7.3	15.8*	1.7	-13.8	·
CCn1c(=O)cc(N2CCN(c3cccc(C(F)(F)F)c3)CC2)[nH]c1=O	-5.2	7.3	·	·	·
Oc1ccc(Nc2ncnc3c2oc2ccccc23)cc1	1.2	-2.4	0.3	-3.4	·
CCCCOCC1CN(CCCC)S(=O)(=O)c2c(NCc3cc(OC)c(OC)c(OC)c3)cccc2O1 (configuration not stated)	6.9	5.2	·	·	·
Cc1ccc(CNC(=O)CN(C(=O)C2(C)CC(=O)N=C3C=CC=CN32)c2cccc(C)c2C)cc1 (configuration not stated)	2.1	-10.1	2.6*	0.0	0.9
Cn1c(N)c(C(=O)COC(=O)C2(c3ccc(F)cc3)CCCC2)c(=O)n(C)c1=O	6.7	2.9	0.4	4.6	·
COc1ccc(CN2CCC(CNC(=O)Nc3ccc(C)c(F)c3)CC2)cc1	5.5	-5.0	·	·	·
O=C(C(=O)N1CCC(CNS(=O)(=O)c2ccc(F)c(F)c2)CC1)c1cc2ccccc2o1	2.6	-0.2	·	·	·
CC(=O)OCCC(CC(C)C)NC(=O)[C@H](CC(C)C)NC(=O)OCc1ccccc1 (some centres not stated)	7.2	4.8	·	·	·
COc1ccc(C(=O)NCCC2=CCCCC2)cc1[N+](=O)[O-]	6.0	-2.8	0.0	-8.6	·
C(=N\c1nc2ccccc2n1CCN1CCCCC1)/c1ccc2c(c1)OCO2	1.8	-6.7	7.8*	1.2	1.5
Nc1cc(Cl)ccc1Oc1ccccc1	3.3	-1.9	-0.2	6.5	·
Oc1cccc(/C=N/Nc2cc(N3CCOCC3)nc(N3CCOCC3)n2)c1	6.7	-4.1	-0.1	-10.7	·
CC(C)CN(C(=O)COC(=O)CNC(=O)c1ccc(Cl)cc1)C1CCS(=O)(=O)C1 (configuration not stated)	-4.7	-5.0	0.3	8.7	·
O=C(Nc1ccccc1C(F)(F)F)O[C@@H]1CC[C@@]23CCCN2C(=O)CCC[C@H]3C1	-0.2	2.7	·	·	·
Cn1c(Br)nc2c1c(=O)n(Cc1ccccc1)c(=O)n2C	0.1	4.0	2.4*	8.3	0.7
COc1cccc(NC(=S)N2CCN(S(=O)(=O)c3ccc(F)cc3)CC2)c1	2.2	3.5	-0.2	0.4	·
COc1ccccc1C(=O)Nc1ccc2c(c1)CCCN2C(=O)c1ccccc1	5.0	-4.5	9.6*	8.7	-0.2
CCCC[C@H]1C2CC(OC(=O)NCc3ccc(Cl)cc3)C(C2)[C@H]2CCCCN21 (some centres not stated)	2.0	-2.3	·	·	·
SMILES	Tn7 DDE FP	Tn6 DDE FP	aDG glyco up	NRP1-CendR mod	aDG conf
COc1ccc(S(=O)(=O)N[C@H](C(=O)O)C(C)C)cc1	-1.2	-0.6	-0.4	2.2	·
Cc1ccccc1NC(=O)O[C@H]1CC[C@@]23CCCN2C(=O)CCC[C@H]3[C@H]1C	-1.1	3.2	·	·	·
Cn1c(SCCS(=O)(=O)c2ccc(Cl)cc2)nnc1-c1ccccc1	-1.7	3.3	-0.3	32.4*	·
COc1ccc(N/N=C(/C#N)S(=O)(=O)c2nsc(C)c2C#N)cc1	2.9	0.4	-0.1	2.1	·
O=C1CN(C(=O)C2CCCCC2)C=CN1CCc1ccccc1Br	-1.7	-0.9	·	·	·
CC1(NC(=O)Nc2cc([N+](=O)[O-])ccc2O)CCS(=O)(=O)C1 (configuration not stated)	-5.9	6.1	6.9*	1.9	0.2
Cc1ccc(NS(=O)(=O)c2ccc(C(=O)NC3CCN(Cc4ccccc4)CC3)cc2)cc1	-1.2	1.9	13.4*	12.0	4.8*
Cc1ccc(S(=O)(=O)N(C)C)cc1NC(=O)C1CCCCN1S(=O)(=O)c1ccccc1 (configuration not stated)	6.9	-1.1	2.9*	-8.4	-0.7
O=C(NCCCn1ccnc1)c1ccc(Cl)c(S(=O)(=O)N2CCOCC2)c1	-6.2	1.5	0.4	35.0*	·
CC(C)CCn1c(Oc2ccc(Cl)cc2)nc2c1c(=O)n(C)c(=O)n2C	-8.0	-1.5	0.2	26.2*	·
N#CC(CC(=O)OCc1ccccc1)NC(=O)OCc1ccccc1 (configuration not stated)	4.3	0.2	-0.1	0.8	·
Cc1cncn1CCc1nc2c3ccccc3nc(SCC(=O)Nc3cccc(Cl)c3)n2n1	-8.5	-5.7	8.7*	3.1	5.3*
Cc1ccnc(N2CCC(C(=O)Nc3ccc4c(c3)OCCO4)CC2)n1	-2.4	-4.4	-0.2	24.8*	·
CCOc1ccc(NS(=O)(=O)c2cc(Cl)ccc2OC)cc1	-6.9	-6.0	0.0	22.4*	·
Cc1ccc(F)c(S(=O)(=O)NC(=O)C2(C)CCN2C(=O)Cc2ccc(-c3ccccc3)cc2)c1 (configuration not stated)	-3.1	5.0	-0.2	-4.6	·
CC1CCN(CC(=O)Nc2ccccc2C(=O)c2ccccc2)CC1	2.5	5.2	-0.1	15.7	·
Cc1ccc(C)c(NC(=O)c2cccc3c2-c2ccccc2C3=O)c1	9.7	5.6	·	·	·
COC/C=C/C1=CC2=CC(=O)C(C)(OC(=O)c3cnc4ccccc4n3)C(=O)C2=CN1C(CO)CO (configuration not stated)	-4.5	0.7	-0.1	37.1*	·
O=C(NC(=S)NCc1cccnc1)c1cc(Br)ccc1Cl	5.0	3.9	3.5*	-14.4	0.9
O=C(NCCN1CCC(Cc2ccccc2)CC1)C1CCCN(S(=O)(=O)c2ccccc2[N+](=O)[O-])C1 (configuration not stated)	-3.5	5.2	·	·	·
COCc1cc(N2CCN(C(=O)OC(C)(C)C)C[C@@H]2C)ccc1N1CC[C@@H](O)C1	-6.2	4.1	·	·	·
Cn1c(=O)oc2cc(S(=O)(=O)NCCC(=O)NCCc3ccccc3)ccc21	0.0	-3.9	4.3*	-6.6	0.7
CC(CNC(=O)c1cc(COc2ccc3ncccc3c2)on1)c1ccccc1 (configuration not stated)	-8.9	3.2	4.7*	8.6	2.3
Nc1nnc(-c2ccc([N+](=O)[O-])o2)s1	-0.4	1.2	7.9*	-2.8	4.0*
